Experimental data reported in ChEMBL document CHEMBL3877276, “Design, synthesis, and biological evaluation of cyclic-indole derivatives as anti-tumor agents via the inhibition of tubulin polymerization” (Eur J Med Chem, 2017).
Activity calls are given as the source filed them. The calls are words filed in the database; no cut-off is given here.

Legend:
[1] = Antiproliferative activity against human A2780 cells measured after 48 hrs by MTT assay; format: functional, cell-based; details: A2780, 48 h
[2] = Antiproliferative activity against human HeLa cells measured after 48 hrs by MTT assay; format: functional, cell-based
[3] = Antiproliferative activity against human MCF7 cells measured after 48 hrs by MTT assay; format: functional, cell-based; details: MCF7, 48 h
[4] = Antiproliferative activity against human Bel7402 cells measured after 48 hrs by MTT assay; format: functional, cell-based; details: Bel-7402, 48 h
[5] = Inhibition of porcine brain tubulin polymerization measured every 60 secs for 90 mins by fluorescence assay; design: species or system Sus scrofa
Procedure, shortened: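 Porcine brain tubulin in a fluorescence kit. Reaction mix: 80.0 mM PIPES sesquisodium (pH 6.9), 2.0 mM MgCl2, 0.5 mM EGTA, 1 mM GTP, 10.2% glycerol. Compound added and mix pre-warmed 1 min at 37 °C, then tubulin added to start. Fluorescence (ex 340, em 410 nm) read every 60 s for 90 min. IC50 from area under curve, three independent experiments.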

[6] = Antiproliferative activity against human A549 cells measured after 48 hrs by MTT assay; format: functional, cell-based; details: A549, 48 h
[7] = Antiproliferative activity against human PC3 cells measured after 48 hrs by MTT assay; format: functional, cell-based; details: PC-3, 48 h
[8] = Antiproliferative activity against human LoVo cells measured after 48 hrs by MTT assay; format: functional, cell-based
[9] = Selectivity ratio of IC50 for human BJ cells to IC50 for human A549 cells; format: ADME, cell-based; details: BJ cells versus A549 cells, read-out: Ratio IC50
Procedure, shortened: (§1)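 Ratio = IC50 in the normal line (HUVEC quiescent in 0.5% fetal calf serum without growth factor, MCF-10A, BJ or HLF) divided by IC50 in A549.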

[10] = Cell cycle arrest in human A549 cells assessed as accumulation at G2/M phase at 10 nM measured after 24 hrs by propidium iodide staining based flow cytometry relative to control; format: functional
Procedure, shortened: (§2)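 A549 seeded at 3×10^5 cells/well and treated 24 or 48 h. Trypsinized, fixed in 70% ethanol at 4 °C overnight, RNase A 37 °C 30 min, then PI 4 °C 30 min. DNA content of 10,000 events read by flow cytometry at 488 nm. Three repeats.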

A549 [11] = assay: Disruption of cellular microtubule network in human A549 cells measured after 12 hrs by Hochest 33342 staining based laser confocal microscopy; format: cell-based
[12] = Selectivity ratio of IC50 for HLF to IC50 for human A549 cells; format: ADME, cell-based; details: HLF versus A549 cells, read-out: Ratio IC50; procedure, shortened: as §1
A549 [13] = assay: Induction of apoptosis in human A549 cells assessed as late and early apoptotic cells at 50 nM measured after 24 hrs by Annexin-V-FITC/propidium iodide staining based flow cytometry (reference value: 0.63 %); format: functional
Procedure, shortened: (§3)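 A549 seeded at 3×10^5 cells/well and treated at 10, 20 or 50 nM for 24 or 48 h, then harvested. Annexin V-FITC in HEPES 10 mM/NaCl 140 mM/CaCl2 2.5 mM (pH 7.4) 15 min at room temperature, then PI 10 min. About 10,000 events by flow cytometry, quadrants scored as early or late apoptotic. Three repeats.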

[14] = Cell cycle arrest in human A549 cells assessed as accumulation at G2/M phase at 50 nM measured after 24 hrs by propidium iodide staining based flow cytometry relative to control; format: functional; procedure, shortened: as §2
[15] = Antiproliferative activity against HLF measured after 48 hrs by MTT assay; details: Homo sapiens
Procedure, shortened: (§4)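 Cells in log phase plated at 5×10^3 cells/well, grown 24 h at 37 °C, 5% CO2, then exposed to a range of compound concentrations for 48 h. MTT (5 mg/mL stock) added, formazan dissolved in DMSO, absorbance read at 570 nm. IC50 from nonlinear regression, at least three independent experiments. Quiescent HUVECs kept in endothelial medium with 0.5% fetal calf serum, no growth factor.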

A549 [16] = assay: Induction of apoptosis in human A549 cells assessed as late and early apoptotic cells at 10 nM measured after 24 hrs by Annexin-V-FITC/propidium iodide staining based flow cytometry (reference value: 0.63 %); format: functional; procedure, shortened: as §3
A549 [17] = assay: Induction of apoptosis in human A549 cells assessed as late and early apoptotic cells at 20 nM measured after 48 hrs by Annexin-V-FITC/propidium iodide staining based flow cytometry (reference value: 0.63 %); format: functional; procedure, shortened: as §3
[18] = Antiproliferative activity against human MCF10A cells measured after 48 hrs by MTT assay; format: cell-based; details: MCF-10A; procedure, shortened: as §4
[19] = Cytotoxicity against HUVEC assessed as change in cell morphology at 20 nM in presence of fetal calf serum and absence of growth factor measured after 48 hrs by phase contrast microscopy; format: toxicity, cell-based; details: human, 0.02 µM
Procedure, shortened: (§5)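 A549 cells and quiescent HUVECs (0.5% fetal calf serum, no growth factor) treated at 20 and 200 nM for 48 h. Morphology (rounding, shrinkage, blebbing, detachment) inspected by microscopy.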

[20] = Antiproliferative activity against HUVEC in presence of fetal calf serum and absence of growth factor measured after 48 hrs by MTT assay; format: cell-based; details: Homo sapiens; procedure, shortened: as §4
A549 [21] = assay: Induction of apoptosis in human A549 cells by Annexin-V-FITC/propidium iodide staining based flow cytometry; format: functional, cell-based; procedure, shortened: as §3
[22] = Selectivity ratio of IC50 for human MCF10A cells to IC50 for human A549 cells; format: ADME, cell-based; details: MCF10A cells versus A549 cells, read-out: Ratio IC50; procedure, shortened: as §1
A549 [23] = assay: Disruption of cellular microtubule network in human A549 cells assessed as blockade of cell mitosis measured after 12 hrs by Hochest 33342 staining based laser confocal microscopy
[24] = Antiproliferative activity against human BJ cells measured after 48 hrs by MTT assay; format: cell-based; procedure, shortened: as §4
A549 [25] = assay: Induction of apoptosis in human A549 cells assessed as late and early apoptotic cells at 50 nM measured after 48 hrs by Annexin-V-FITC/propidium iodide staining based flow cytometry (reference value: 0.63 %); format: functional; procedure, shortened: as §3
[26] = Cell cycle arrest in human A549 cells assessed as accumulation at G2/M phase at 25 nM measured after 24 hrs by propidium iodide staining based flow cytometry relative to control; format: functional; procedure, shortened: as §2
A549 [27] = assay: Induction of apoptosis in human A549 cells assessed as late and early apoptotic cells at 20 nM measured after 24 hrs by Annexin-V-FITC/propidium iodide staining based flow cytometry (reference value: 0.63 %); format: functional; procedure, shortened: as §3
[28] = Cytotoxicity against HUVEC assessed as change in cell morphology at 200 nM in presence of fetal calf serum and absence of growth factor measured after 48 hrs by phase contrast microscopy; format: toxicity, cell-based; details: human, 0.2 µM; procedure, shortened: as §5
[29] = Cell cycle arrest in human A549 cells assessed as reduction in G1 phase at 10 to 50 nM measured after 24 to 48 hrs by propidium iodide staining based flow cytometry; format: functional; procedure, shortened: as §2
[30] = Selectivity ratio of IC50 for HUVEC in presence of fetal calf serum and absence of growth factor to IC50 for human A549 cells; format: cell-based; details: HUVEC versus A549 cells, read-out: Ratio IC50; procedure, shortened: as §1
A549 [31] = assay: Induction of apoptosis in human A549 cells assessed as late and early apoptotic cells at 10 nM measured after 48 hrs by Annexin-V-FITC/propidium iodide staining based flow cytometry (reference value: 0.63 %); format: functional; procedure, shortened: as §3
A549 [32] = assay: Cytotoxicity against human A549 cells assessed as change in cell morphology at 20 to 200 nM measured after 48 hrs by phase contrast microscopy; format: functional, cell-based; procedure, shortened: as §5

COc1cc(C2=CCCCc3c2ccc2c3c(C=O)cn2C)cc(OC)c1OC
IC50 [1]: 33 nM
IC50 [2]: 41 nM
IC50 [3]: 59 nM
IC50 [4]: 49 nM
IC50 [5]: 470 nM
IC50 [6]: 29 nM
IC50 [7]: 31 nM
IC50 [8]: 52 nM

CCn1ccc2c3c(ccc21)C(c1cc(OC)c(OC)c(OC)c1)=CCCC3
IC50 [1]: 32 nM
IC50 [2]: 61 nM
IC50 [3]: 79 nM
IC50 [4]: 66 nM
IC50 [6]: 56 nM
IC50 [7]: 85 nM
IC50 [8]: 39 nM

COc1cc(C2CCCCc3c2ccc2c3ccn2C)cc(OC)c1OC (stereo not given)
selectivity ratio [9]: 55
Activity [10]: 41%
Activity (A549 [11]): Active
selectivity ratio [12]: 76.1
Activity (A549 [13]): 59.8%
IC50 [1]: 37 nM
IC50 [2]: 56 nM
IC50 [3]: 51 nM
Activity [14]: 72.1%
IC50 [15]: 1670 nM
IC50 [4]: 39 nM
IC50 [5]: 150 nM
Activity (A549 [16]): 22.8%
Activity (A549 [17]): 58.4%
IC50 [18]: 672 nM
Activity [19]: Non-Toxic
IC50 [20]: 213 nM
Activity (A549 [21]): Dose-dependent effect
selectivity ratio [22]: 30.5
Activity (A549 [23]): Active
IC50 [24]: 1210 nM
Activity (A549 [25]): 60.2%
Activity [26]: 55.1%
Activity (A549 [27]): 39.6%
Activity [28]: Toxic
IC50 [6]: 22 nM
Activity [29]: Active
selectivity ratio [30]: 9.68
Activity (A549 [31]): 41.4%
IC50 [7]: 47 nM
IC50 [8]: 49 nM
Activity (A549 [32]): Active

COC(=O)C(=O)c1cn(C)c2ccc3c(c12)CCCC=C3c1cc(OC)c(OC)c(OC)c1
IC50 [1]: > 10000 nM
IC50 [2]: > 10000 nM
IC50 [3]: > 10000 nM
IC50 [4]: > 10000 nM
IC50 [6]: > 10000 nM
IC50 [7]: > 10000 nM
IC50 [8]: > 10000 nM

COc1cc(C2=CCCCc3c2ccc2c3ccn2C)cc(OC)c1OC
IC50 [1]: 44 nM
IC50 [2]: 56 nM
IC50 [3]: 69 nM
IC50 [4]: 78 nM
IC50 [5]: 580 nM
IC50 [6]: 49 nM
IC50 [7]: 93 nM
IC50 [8]: 47 nM

COc1ccc(/C=C\c2cc(OC)c(OC)c(OC)c2)cc1O [COMBRETASTATIN A4]
IC50 [2]: 12 nM
IC50 [3]: 29 nM
IC50 [4]: 13 nM
IC50 [5]: 1120 nM
IC50 [6]: 10 nM
IC50 [7]: 26 nM
IC50 [8]: 17 nM

COc1cc(C2=CCCCc3c2ccc2c3c(CO)cn2C)cc(OC)c1OC
IC50 [1]: 31 nM
IC50 [2]: 33 nM
IC50 [3]: 63 nM
IC50 [4]: 46 nM
IC50 [5]: 410 nM
IC50 [6]: 43 nM
IC50 [7]: 49 nM
IC50 [8]: 32 nM

COc1cc(C2=CCCCc3c2ccc2c3CCN2)cc(OC)c1OC
IC50 [1]: 597 nM
IC50 [2]: 701 nM
IC50 [3]: 812 nM
IC50 [4]: 797 nM
IC50 [6]: 312 nM
IC50 [7]: 741 nM
IC50 [8]: 1120 nM

COc1cc(C2=CCCCc3c2ccc2[nH]cc(C=O)c32)cc(OC)c1OC
IC50 [1]: 1020 nM
IC50 [2]: 860 nM
IC50 [3]: 2060 nM
IC50 [4]: 1260 nM
IC50 [6]: 470 nM
IC50 [7]: 950 nM
IC50 [8]: 1130 nM

COc1cc(C2=CCCCc3c2ccc2c3CCN2C)cc(OC)c1OC
IC50 [1]: 69 nM
IC50 [2]: 45 nM
IC50 [3]: 58 nM
IC50 [4]: 61 nM
IC50 [5]: 1040 nM
IC50 [6]: 56 nM
IC50 [7]: 77 nM
IC50 [8]: 79 nM

CCCn1ccc2c3c(ccc21)C(c1cc(OC)c(OC)c(OC)c1)=CCCC3
IC50 [1]: 240 nM
IC50 [2]: 600 nM
IC50 [3]: 780 nM
IC50 [4]: 480 nM
IC50 [6]: 520 nM
IC50 [7]: 690 nM
IC50 [8]: 690 nM

COc1cc(C2=CCCCc3c2ccc2[nH]ccc32)cc(OC)c1OC
IC50 [1]: 1010 nM
IC50 [2]: 790 nM
IC50 [3]: 1560 nM
IC50 [4]: 620 nM
IC50 [6]: 451 nM
IC50 [7]: 980 nM
IC50 [8]: 520 nM

COc1cc(C2=CCc3c2ccc2c3ccn2C)cc(OC)c1OC
IC50 [1]: 186 nM
IC50 [2]: 326 nM
IC50 [3]: 449 nM
IC50 [4]: 561 nM
IC50 [6]: 149 nM
IC50 [7]: 412 nM
IC50 [8]: 297 nM
